A word on the logP: it is a log measure of how a compound divides between an organic and an aqueous phase.

Here are results for 14 compounds from ChEMBL document CHEMBL1122208, “Inhibitors of hepatic mixed-function oxidases. 4. Effects of benzimidazole and related compounds on aryl hydrocarbon hydroxylase activity from phenobarbitone and 3-methylcholanthrene induced rats” (J Med Chem, 1982).

The target in data set [1] is T1, Cytochrome P450 2B1 (Rattus norvegicus, UniProt P00176).
T1 sequence (P00176 whole entry): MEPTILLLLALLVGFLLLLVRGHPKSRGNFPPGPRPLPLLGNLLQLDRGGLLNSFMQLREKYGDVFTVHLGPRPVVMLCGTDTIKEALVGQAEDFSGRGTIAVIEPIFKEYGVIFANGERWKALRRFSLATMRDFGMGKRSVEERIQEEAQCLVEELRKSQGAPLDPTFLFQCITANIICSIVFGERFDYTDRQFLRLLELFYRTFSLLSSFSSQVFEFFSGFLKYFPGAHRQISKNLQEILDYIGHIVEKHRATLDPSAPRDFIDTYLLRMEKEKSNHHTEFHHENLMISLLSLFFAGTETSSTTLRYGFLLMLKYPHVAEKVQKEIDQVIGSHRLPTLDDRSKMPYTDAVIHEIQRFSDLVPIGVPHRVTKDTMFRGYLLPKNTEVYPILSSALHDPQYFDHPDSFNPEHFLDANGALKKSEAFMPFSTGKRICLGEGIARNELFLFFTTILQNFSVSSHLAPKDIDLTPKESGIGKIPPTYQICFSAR
The experiment in a line: Inhibition of Aminopyrine N-demethylase in Phenobarbitone-treated rats. As to conditions: read-out: I50. Put shortly:
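Hepatic microsomes from immature male Wistar rats dosed with PB 80 (mg/kg)/day ip for 3 days and starved 24 h. Prepared in 0.1 M potassium phosphate pH 7.4. Aminopyrine N-demethylation followed by formaldehyde formation. Results expressed as molar I50.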

The target in data set [2] is T2, aryl hydrocarbon hydroxylase (cytochrome P450 1A1) (Rattus norvegicus, UniProt P00185).
T2 sequence (P00185 whole entry): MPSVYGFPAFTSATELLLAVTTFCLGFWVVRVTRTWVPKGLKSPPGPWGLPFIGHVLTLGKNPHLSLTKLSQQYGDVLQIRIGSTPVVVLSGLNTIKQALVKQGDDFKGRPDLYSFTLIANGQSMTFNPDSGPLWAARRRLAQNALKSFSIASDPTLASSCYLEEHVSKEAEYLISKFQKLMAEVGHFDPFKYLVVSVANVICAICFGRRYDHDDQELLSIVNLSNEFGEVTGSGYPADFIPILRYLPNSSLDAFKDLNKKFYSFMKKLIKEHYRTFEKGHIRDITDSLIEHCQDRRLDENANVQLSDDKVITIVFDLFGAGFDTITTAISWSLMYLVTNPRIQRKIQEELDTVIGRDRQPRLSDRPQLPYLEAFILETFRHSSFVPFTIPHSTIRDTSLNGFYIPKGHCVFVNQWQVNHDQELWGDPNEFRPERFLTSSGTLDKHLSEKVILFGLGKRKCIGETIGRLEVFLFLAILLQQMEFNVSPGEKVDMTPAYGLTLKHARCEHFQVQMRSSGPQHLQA
The experiment in a line: Inhibition of Aryl hydrocarbon hydroxylase in phenobarbitone-treated rats. Particulars: read-out: I50. Put shortly:
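Microsomes from immature male Wistar rats (100-150 g) given PB 80 (mg/kg)/day ip for 3 days, starved 24 h. Incubation: BP 285 nmol, MgCl2 3.0 μmol, NADPH 0.50 μmol, protein 1.2 mg, 0.1 M K phosphate pH 7.4, 3.0 mL. Run 10 min at 37 °C. Phenol fluorescence read at ex 396/em 522 nm. I50 by linear regression over five to eight inhibitor concentrations, mean of duplicates.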

For data set [3], the target named is T2, aryl hydrocarbon hydroxylase (cytochrome P450 1A1). Description: Effect on Aryl hydrocarbon hydroxylase activity in 3-methylcolanthrene-induced rat liver microsomes at 5.2x10E-5M. In kind it is ADME, Microsome. Particulars: 3-methylcholanthrene-induced rat liver microsomes, read-out: Control. Put shortly:
(§1)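 Liver microsomes from immature male Wistar rats (100-150 g) given one 3-MC dose (25 mg/kg in corn oil, ip) 3 days before sacrifice, starved 24 h. Incubation: BP 357 nmol, MgCl2 3.0 μmol, NADPH 0.50 μmol, protein 1.2 mg, 0.1 M K phosphate pH 7.4, 3.0 mL final volume. Run 6 min at 37 °C. Fluorescent phenols read at ex 396/em 522 nm. Activity given as % of solvent control, mean of three determinations, at roughly maximum solubility.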
(Microsomes from liver hold many membrane-bound enzymes, among them those of drug oxidation.)

Data set [4] deals with T3, cytochrome P450 (cytochrome P450 1A1) (Rattus norvegicus, UniProt P00185).
T3 sequence (P00185 whole entry): T2 sequence (P00185 whole entry)
Description: Interaction with cytochrome P450 in 3-methylcholanthrene-induced rat hepatic microsomes. In kind it is ADME, Liver. Particulars: read-out: Ks. Put shortly: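 Hepatic microsomes from immature male Wistar rats given 3-MC (25 mg/kg in corn oil, ip, single dose) 3 days before sacrifice, starved 24 h. Optical difference spectra recorded at 1 mg/mL microsomal protein. Ks taken from abscissal intercept of double-reciprocal plot of ΔOD (peak-trough) vs concentration, five to eight concentrations, in duplicate.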

Data set [5] addresses T2, aryl hydrocarbon hydroxylase (cytochrome P450 1A1). Description: Effect on Aryl hydrocarbon hydroxylase activity in 3-methylcolanthrene-induced rat liver microsomes at 4.3x10E-4M. In kind it is ADME, Microsome. As to conditions: 3-methylcholanthrene-induced rat liver microsomes, read-out: Control. The essentials: (§2)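 Liver microsomes from immature male Wistar rats (100-150 g) given one 3-MC dose (25 mg/kg in corn oil, ip) 3 days before sacrifice, starved 24 h. Incubation: benzo[a]pyrene 357 nmol, MgCl2 3.0 μmol, NADPH 0.50 μmol, 1.2 mg protein, 0.1 M potassium phosphate pH 7.4 (3.0 mL), 6 min, 37 °C. Compound added from 0.07 N HCl or Me2SO-water stock at near-maximal solubility. Fluorescent phenols read ex 396/em 522 nm. Value is % of solvent control, mean of three determinations.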

Data set [6] addresses T1, Cytochrome P450 2B1. Description: Interaction with cytochrome P450 in Phenobarbitone-induced rat hepatic microsomes. In kind it is ADME, Liver. As to conditions: read-out: Ks. The essentials:
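Microsomes came from immature male Wistar rats dosed with phenobarbitone, 80 (mg/kg)/day ip for 3 days, and starved 24 h before sacrifice. Difference spectra recorded at 1 mg/mL microsomal protein. Ks obtained in duplicate from abscissal intercept of a double-reciprocal plot of ΔOD (peak-trough) against compound concentration, using five to eight concentrations.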

The nature of data set [7]: Partition coefficient (logP). In kind it is physicochemical. As to conditions: octanol/water.
Data set [8] deals with T2, aryl hydrocarbon hydroxylase (cytochrome P450 1A1). Description: Effect on Aryl hydrocarbon hydroxylase activity in 3-methylcolanthrene-induced rat liver microsomes at 3.6x10E-4M. In kind it is ADME, Microsome. As to conditions: 3-methylcholanthrene-induced rat liver microsomes, read-out: Control. The essentials: as §1
For data set [9] the target is unchanged. Description: Effect on Aryl hydrocarbon hydroxylase activity in 3-methylcolanthrene-induced rat liver microsomes at 5.9x10E-4M. In kind it is ADME, Microsome. As to conditions: 3-methylcholanthrene-induced rat liver microsomes, read-out: Control. Put shortly:
as §1

For data set [10], the target named is T1, Cytochrome P450 2B1. Description: Interaction (Ks) with cytochrome P450 in phenobarbitone-induced rat hepatic microsomes. In kind it is ADME, Liver. Particulars: read-out: Ks. Put shortly: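 Difference spectra recorded with microsomes from PB-treated rats (80 (mg/kg)/day ip, 3 days) at 1 mg/mL microsomal protein. Ks obtained in duplicate from double-reciprocal plots of ΔOD (peak-trough) versus five to eight ligand concentrations, using the abscissal intercept.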

The target in data set [11] is T3, cytochrome P450 (cytochrome P450 1A1). Description: Interaction (Ks) with cytochrome P450 in 3-methylcholanthrene-induced rat hepatic microsomes. In kind it is ADME, Liver. As to conditions: read-out: Ks. The essentials: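 Optical difference spectra recorded with microsomes from 3-MC-treated rats (25 mg/kg in corn oil, ip, 3 days) at 1 mg/mL protein. Ks taken from the abscissal intercept of double-reciprocal plots of ΔOD (peak-trough) against five to eight compound concentrations, determined in duplicate.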

The target in data set [12] is T2, aryl hydrocarbon hydroxylase (cytochrome P450 1A1). Description: Effect on Aryl hydrocarbon hydroxylase activity in 3-methylcolanthrene-induced rat liver microsomes at 2.3x10E-4M. In kind it is ADME, Microsome. Particulars: 3-methylcholanthrene-induced rat liver microsomes, read-out: Control. The essentials:
as §1

For data set [13] the target is unchanged. The experiment in a line: Effect on Aryl hydrocarbon hydroxylase activity in 3-methylcolanthrene-induced rat liver microsomes at 8x10E-4M. In kind it is ADME, Microsome. Particulars: 3-methylcholanthrene-induced rat liver microsomes, read-out: Control. The essentials: as §2
The target is the same in data set [14]. The experiment in a line: Effect on Aryl hydrocarbon hydroxylase activity in 3-methylcolanthrene-induced rat liver microsomes at 1.7x10E-4M. As to conditions: 3-methylcholanthrene-induced rat liver microsomes, read-out: Control. In kind it is ADME, Microsome. Put shortly: as §1
For data set [15] the target is unchanged. Description: Effect on Aryl hydrocarbon hydroxylase activity in 3-methylcolanthrene-induced rat liver microsomes at 1.2x10E-3M. In kind it is ADME, Microsome. As to conditions: 3-methylcholanthrene-induced rat liver microsomes, read-out: Control. Put shortly:
as §2

Data set [16] has the same target. Description: Effect on Aryl hydrocarbon hydroxylase activity in 3-methylcolanthrene-induced rat liver microsomes at 5.0x10E-5M. In kind it is ADME, Microsome. Particulars: 3-methylcholanthrene-induced rat liver microsomes, read-out: Control. The essentials: as §1

pIC50, pKd: −log10 of the molar value. Structures can show the parent of a compound that is named as a salt.

As to `CCCC(C(=O)OCCN(CC)CC)(c1ccccc1)c1ccccc1` [PROADIFEN HYDROCHLORIDE], the figures for the pIC50 (at Cytochrome P450 2B1 [1]; in data set [2]) were 5.09 and 4.66, respectively. For the same compound, the activity at 52 µM in data set [3] is 105%.
Turning to `c1ccc(-c2c[nH]cn2)cc1`, the values for the pIC50 (on Cytochrome P450 2B1 [1]; in [2]) were 5.13 and 4.48, respectively. The values for the pKd (in [4]; on Cytochrome P450 2B1 [6]) were 5.77 and 5.96, respectively. In addition, in data set [5], the activity at 0.00043 M amounted to 83%.
In the case of `CCCCCc1nc2ccccc2[nH]1`, the pIC50 at Cytochrome P450 2B1 [1] was 4.30; in [2] it was 4.09. Moreover, in [7], the logP came out at 3.85. In [8], the activity at 0.00036 M is 89%.
As to `CCc1nc2ccccc2[nH]1`, the pIC50 is 3.17 on Cytochrome P450 2B1 [1] and 3.20 in [2]. The logP in data set [7] stood at 2.35.
Take `CCCc1nc2ccccc2[nH]1`: the results for the pIC50 (on Cytochrome P450 2B1 [1]; in data set [2]) were 3.52 and 3.32, respectively. For the same compound, the logP in [7] was determined as 2.85. Further, the activity at 0.00059 M in [9] was 99%.
For `c1ccc2cc3[nH]cnc3cc2c1`, the pIC50 on Cytochrome P450 2B1 [1] is 4.28; in data set [2] it was 4.08. In addition, the pKd on Cytochrome P450 2B1 [10] was 4.82; in data set [11] it was 4.09.
For the compound `Cc1nc2cc(C)c(C)cc2[nH]1`, the pIC50 was 3.43 on Cytochrome P450 2B1 [1] and 3.77 in data set [2]. In addition, the logP in data set [7] is 2.85. Further, the pKd was 4.55 in data set [4] and 4.00 at Cytochrome P450 2B1 [6]. Moreover, the activity at 0.00023 M in data set [12] turned out to be 77%.
For the compound `Cc1cc2nc[nH]c2cc1C` [DIMEDAZOL], the pIC50 on Cytochrome P450 2B1 [1] is 3.74; in data set [2], 4.01. Besides, in [7], the logP worked out at 2.35. Moreover, the values for the pKd (in data set [4]; at Cytochrome P450 2B1 [6]) were 3.49 and 4.21, respectively. Also, the activity at 0.0008 M in data set [13] came to 69%.
Take `CCCCCCCc1nc2ccccc2[nH]1`: the pIC50 on Cytochrome P450 2B1 [1] was 4.59; in [2], 4.62. Further, in data set [7], the logP amounted to 4.85. Also, the activity at 0.00017 M in data set [14] amounted to 93%.
As for `CCc1nc2cc(C)c(C)cc2[nH]1`, the pIC50 is 3.74 on Cytochrome P450 2B1 [1] and 3.96 in data set [2]. This compound also returned a logP in data set [7] of 3.35.
As for `Cc1ccc2[nH]cnc2c1`, the pKd on Cytochrome P450 2B1 [6] is 4.21; in data set [11] it was 3.68.
For `c1ccc2[nH]cnc2c1` [BENZIMIDAZOLE], the pIC50 was 3.01 on Cytochrome P450 2B1 [1] and 2.96 in data set [2]. Besides, the logP in data set [7] was found to be 1.35. Moreover, the pKd in data set [4] was 2.49; on Cytochrome P450 2B1 [6] it was 3.96. Moreover, in data set [15], the activity at 0.0012 M came out at 101%.
As to `Cc1nc2ccccc2[nH]1`, the results for the pIC50 (on Cytochrome P450 2B1 [1]; in data set [2]) were 2.97 and 3.17, respectively. In addition, the logP in data set [7] amounted to 1.85. Further, the pKd in [4] was 3.29; on Cytochrome P450 2B1 [6], 3.36.
`CCCCCCCCCCCc1nc2ccccc2[nH]1`: the pIC50 was 4.82 at Cytochrome P450 2B1 [1] and 4.74 in data set [2]. The logP in data set [7] was 6.85. The activity at 50 µM in data set [16] came out at 103%.
